The values that follow come from ChEMBL document CHEMBL1123776, “Solid-phase synthesis and biological properties of psi [CH2NH] pseudopeptide analogues of a highly potent somatostatin octapeptide” (1987).

In experiment [1] the test system is Rattus norvegicus. Nature of the experiment: Ability to inhibit growth hormone release in the anesthetized rats measured as plasma growth hormone at a dose of 0.1 ug/100 g BW. It is filed as functional, organism-based. An outline of the steps: (§1)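 Male Sprague-Dawley rats anesthetized with sodium pentobarbital were given peptide, with saline and tetradecapeptide SRIF controls, at doses of 0.003–10 µg/100 g BW. Plasma GH was measured by radioimmunoassay. Values are mean ± SEM, with the number of rats per group given.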

Experiment [2] deals with Rattus norvegicus. Nature of the experiment: Ability to inhibit growth hormone release in the anesthetized rats measured as plasma growth hormone at a dose of 1 ug/100 g BW. It is filed as functional, organism-based. An outline of the steps:
as §1

The test system of experiment [3] is Rattus norvegicus. Put plainly: Ability to inhibit growth hormone release in the anesthetized rats measured as plasma growth hormone at a dose of 0.01 ug/100 g BW. The format is functional, organism-based. An outline of the steps: as §1
Experiment [4] concerns Rattus norvegicus. Put plainly: Ability to inhibit growth hormone release in the anesthetized rats measured as plasma growth hormone at a dose of 10 ug/100 g BW. The format is functional, organism-based. The method, boiled down: as §1
Experiment [5] deals with Rattus norvegicus. Put plainly: Ability to inhibit growth hormone release in the anesthetized rats measured as plasma growth hormone at a dose of 0.6 ug/100 g BW. It is filed as functional, organism-based. An outline of the steps: as §1
Experiment [6] has as its system Rattus norvegicus. Put plainly: Ability to inhibit growth hormone release in the anesthetized rats measured as plasma growth hormone at a dose of 0.2 ug/100 g BW. The format is functional, organism-based. An outline of the steps:
as §1

For experiment [7], the species on record is Rattus norvegicus. Nature of the experiment: Activity is measured as concentration producing 50% inhibition of growth hormone secretion in rats. The format is functional. An outline of the steps: (§2)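 Primary cultures of male rat anterior pituitary cells were kept for 4 days and then exposed to peptide. GH in the medium was measured by radioimmunoassay. The EC50 (50% inhibition of GH secretion) was fitted with ALLFIT. Potency was expressed as the ratio to the EC50 of tetradecapeptide SRIF as reference standard.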

Experiment [8] relates to Rattus norvegicus. Put plainly: Ability to inhibit growth hormone release in vivo in sodium pentobarbital anesthetized rats. It is filed as functional. The method, boiled down:
as §1

The species named for experiment [9] is Rattus norvegicus. Nature of the experiment: Ability to inhibit growth hormone release in vitro in cultured rat anterior pituitary cells. The format is functional, Pituitary gland cell. An outline of the steps:
as §2

The subject of experiment [10] is Rattus norvegicus. Put plainly: Ability to inhibit growth hormone release in the anesthetized rats measured as plasma growth hormone at a dose of 0.03 ug/100 g BW. The format is functional, organism-based. The method, boiled down:
as §1

Experiment [11] deals with Rattus norvegicus. Nature of the experiment: Ability to inhibit growth hormone release in the anesthetized rats measured as plasma growth hormone at a dose of 10 ug/100 g. The format is functional, organism-based. The method, boiled down: as §1
In experiment [12] the test system is Rattus norvegicus. Nature of the experiment: Ability to inhibit growth hormone release in the anesthetized rats measured as plasma growth hormone at a dose of 0.09 ug/100 g BW. It is filed as functional, organism-based. The method, boiled down:
as §1

In experiment [13] the test system is Rattus norvegicus. Nature of the experiment: Ability to inhibit growth hormone release in the anesthetized rats measured as plasma growth hormone ata dose of 0.01 ug/100 g BW. It is filed as functional, organism-based. The method, boiled down: as §1

Regarding `CC(C)[C@H]1NC[C@H](CCCCN)NC(=O)[C@@H](Cc2c[nH]c3ccccc23)NC(=O)[C@H](Cc2ccc(O)cc2)NC[C@@H](NC(=O)[C@@H](N)Cc2ccccc2)CSSC[C@H](C(=O)N[C@H](C(N)=O)[C@@H](C)O)NC1=O`, the Plasma GH is 250 ng/mL in [1], 124 ng/mL in experiment [2] and 258 ng/mL in [3].

In the case of `CC(C)[C@H]1NC(=O)[C@H](CCCCN)NC[C@@H](Cc2c[nH]c3ccccc23)NC(=O)[C@H](Cc2ccc(O)cc2)NC(=O)[C@@H](NC(=O)[C@@H](N)Cc2ccccc2)CSSC[C@H](C(=O)N[C@H](C(N)=O)[C@@H](C)O)NC1=O`, the Plasma GH in experiment [1] turned out to be 325 ng/mL; in experiment [2], 348 ng/mL; in [4] it was 265 ng/mL.

Turning to `CC(C)[C@H]1NC(=O)[C@H](CCCCN)NC(=O)[C@@H](Cc2c[nH]c3ccccc23)NC(=O)[C@H](Cc2ccc(O)cc2)NC(=O)[C@@H](NC(=O)[C@@H](N)Cc2ccccc2)CSSC[C@H](CN[C@H](C(N)=O)[C@@H](C)O)NC1=O`, the Plasma GH in experiment [5] came out at 156 ng/mL; in experiment [6], 248 ng/mL.

`CC(C)[C@H]1NC(=O)[C@H](CCCCN)NC(=O)[C@@H](Cc2c[nH]c3ccccc23)NC[C@H](Cc2ccc(O)cc2)NC(=O)[C@@H](NC(=O)[C@@H](N)Cc2ccccc2)CSSC[C@H](C(=O)N[C@H](C(N)=O)[C@@H](C)O)NC1=O`: the figures for the Plasma GH in experiment [1], in experiment [2] and in [4] were 307 ng/mL, 176 ng/mL and 137 ng/mL, respectively.

`CC(C)[C@@H]1NC(=O)[C@H](CCCCN)NC(=O)[C@@H](Cc2c[nH]c3ccccc23)NC[C@H](Cc2ccc(O)cc2)NC(=O)[C@@H](NC(=O)[C@H](N)Cc2ccccc2)CSSC[C@@H](C(=O)N[C@H](C(N)=O)[C@@H](C)O)NC1=O` yielded an ED50 in [7] of 9.1 nM. Besides, the Potency is reported as 20% in experiment [8] and 0.68% in [9].

On to `CC(C)[C@H]1NC(=O)[C@H](CCCCN)NC(=O)[C@@H](Cc2c[nH]c3ccccc23)NC(=O)[C@H](Cc2ccc(O)cc2)NC[C@@H](NC(=O)[C@@H](N)Cc2ccccc2)CSSC[C@H](C(=O)N[C@H](C(N)=O)[C@@H](C)O)NC1=O`, for which the Plasma GH in experiment [10] worked out at 98 ng/mL; in experiment [3] it was 146 ng/mL.

In the case of `CC(C)[C@@H]1NC(=O)[C@H](CCCCN)NC(=O)[C@@H](Cc2c[nH]c3ccccc23)NC(=O)[C@H](Cc2ccc(O)cc2)NC[C@@H](NC(=O)[C@H](N)Cc2ccccc2)CSSC[C@@H](C(=O)N[C@H](C(N)=O)[C@@H](C)O)NC1=O`, in [7], the ED50 came out at 0.35 nM. Further, the Potency in [8] came to 1960%; in [9], 17.43%.

In the case of `CC(C)[C@@H]1NC(=O)[C@H](CCCCN)NC(=O)[C@@H](Cc2c[nH]c3ccccc23)NC(=O)[C@H](Cc2ccc(O)cc2)NC(=O)[C@@H](NC[C@@H](N)Cc2ccccc2)CSSC[C@@H](C(=O)N[C@H](C(N)=O)[C@@H](C)O)NC1=O`, the ED50 in [7] stood at 6.1 nM. The figures for the Potency in experiment [8] and in experiment [9] were 160% and 1.01%, respectively.

For `CC(C)[C@@H]1CN[C@@H](C(=O)N[C@H](C(N)=O)[C@@H](C)O)CSSC[C@H](NC(=O)[C@@H](N)Cc2ccccc2)C(=O)N[C@@H](Cc2ccc(O)cc2)C(=O)N[C@H](Cc2c[nH]c3ccccc23)CN[C@@H](CCCCN)C(=O)N1`, the figures for the Plasma GH in experiment [1], in [2] and in experiment [11] were 509 ng/mL, 393 ng/mL and 325 ng/mL, respectively.

For `CC(C)[C@H]1NC(=O)[C@H](CCCCN)NC(=O)[C@@H](Cc2c[nH]c3ccccc23)NC(=O)[C@H](Cc2ccc(O)cc2)NC(=O)[C@@H](NC[C@@H](N)Cc2ccccc2)CSSC[C@H](C(=O)N[C@H](C(N)=O)[C@@H](C)O)NC1=O`, the Plasma GH in experiment [5] amounted to 90 ng/mL; in experiment [6], 185 ng/mL.

In the case of `CC(C)[C@@H]1CN[C@H](C(=O)N[C@H](C(N)=O)[C@@H](C)O)CSSC[C@H](NC(=O)[C@H](N)Cc2ccccc2)C(=O)N[C@@H](Cc2ccc(O)cc2)C(=O)N[C@H](Cc2c[nH]c3ccccc23)CN[C@@H](CCCCN)C(=O)N1`, in [7], the ED50 is above 1000 nM. In addition, the Potency is 2% in experiment [8] and below 0.001% in experiment [9].

`CC(C)[C@@H]1NC(=O)[C@H](CCCCN)NC[C@@H](Cc2c[nH]c3ccccc23)NC(=O)[C@H](Cc2ccc(O)cc2)NC(=O)[C@@H](NC(=O)[C@H](N)Cc2ccccc2)CSSC[C@@H](C(=O)N[C@H](C(N)=O)[C@@H](C)O)NC1=O` returned an ED50 in experiment [7] of 190 nM. Also, the Potency in experiment [8] is listed as 2%; in [9], 0.03%.

Take `CC(C)[C@@H]1NC[C@H](CCCCN)NC(=O)[C@@H](Cc2c[nH]c3ccccc23)NC(=O)[C@H](Cc2ccc(O)cc2)NC(=O)[C@@H](NC(=O)[C@H](N)Cc2ccccc2)CSSC[C@@H](C(=O)N[C@H](C(N)=O)[C@@H](C)O)NC1=O`: the ED50 in experiment [7] worked out at 0.092 nM. For the same compound, the results for the Potency in experiment [8] and in [9] were 434% and 67.27%, respectively.

The compound `CC(C)[C@@H]1NC[C@H](CCCCN)NC(=O)[C@@H](Cc2c[nH]c3ccccc23)NC(=O)[C@H](Cc2ccc(O)cc2)NC[C@@H](NC(=O)[C@H](N)Cc2ccc3ccccc3c2)CSSC[C@@H](C(=O)N[C@H](C(N)=O)[C@@H](C)O)NC1=O` came in with an ED50 in experiment [7] of 1.8 nM. The Potency was 50% in experiment [8] and 3.44% in [9].

As for `CC(C)[C@H]1NC[C@H](CCCCN)NC(=O)[C@@H](Cc2c[nH]c3ccccc23)NC(=O)[C@H](Cc2ccc(O)cc2)NC(=O)[C@@H](NC(=O)[C@@H](N)Cc2ccccc2)CSSC[C@H](C(=O)N[C@H](C(N)=O)[C@@H](C)O)NC1=O`, the figures for the Plasma GH in experiment [12] and in experiment [10] were 120 ng/mL and 174 ng/mL, respectively.

Turning to `CC(C)[C@@H]1CN[C@@H](C(=O)N[C@H](C(N)=O)[C@@H](C)O)CSSC[C@H](NC(=O)[C@@H](N)Cc2ccccc2)C(=O)N[C@@H](Cc2ccc(O)cc2)C(=O)N[C@H](Cc2c[nH]c3ccccc23)C(=O)N[C@@H](CCCCN)C(=O)N1`, the Plasma GH in experiment [1] was 381 ng/mL; in experiment [2] it was 266 ng/mL; in experiment [4] it was 225 ng/mL.

`CC(C)[C@@H]1CN[C@H](C(=O)N[C@H](C(N)=O)[C@@H](C)O)CSSC[C@H](NC(=O)[C@H](N)Cc2ccccc2)C(=O)N[C@@H](Cc2ccc(O)cc2)C(=O)N[C@H](Cc2c[nH]c3ccccc23)C(=O)N[C@@H](CCCCN)C(=O)N1` returned an ED50 in experiment [7] of 350 nM. Besides, the Potency in experiment [8] was found to be 2%; in [9] it was 0.02%.

Consider `CC(C)[C@@H]1NC[C@H](CCCCN)NC(=O)[C@@H](Cc2c[nH]c3ccccc23)NC(=O)[C@H](Cc2ccc(O)cc2)NC[C@@H](NC(=O)[C@H](N)Cc2ccccc2)CSSC[C@@H](C(=O)N[C@H](C(N)=O)[C@@H](C)O)NC1=O`, for which the ED50 in experiment [7] was 6.3 nM. Moreover, the Potency came out at 65% in experiment [8] and 0.98% in [9].

For the compound `CC(C)[C@H]1NC[C@H](CCCCN)NC(=O)[C@@H](Cc2c[nH]c3ccccc23)NC(=O)[C@H](Cc2ccc(O)cc2)NC[C@@H](NC(=O)[C@@H](N)Cc2ccc3ccccc3c2)CSSC[C@H](C(=O)N[C@H](C(N)=O)[C@@H](C)O)NC1=O`, the Plasma GH in [1] amounted to 291 ng/mL; in [2], 133 ng/mL; in experiment [13] it was 433 ng/mL.

On to `CC(C)[C@@H]1NC(=O)[C@H](CCCCN)NC(=O)[C@@H](Cc2c[nH]c3ccccc23)NC(=O)[C@H](Cc2ccc(O)cc2)NC(=O)[C@@H](NC(=O)[C@H](N)Cc2ccccc2)CSSC[C@H](CN[C@H](C(N)=O)[C@@H](C)O)NC1=O`, for which the ED50 in experiment [7] worked out at 15 nM. Besides, the figures for the Potency in experiment [8] and in [9] were 73% and 0.41%, respectively.
